Data published in ChEMBL document CHEMBL1137074, “Novel N-arylpyrazolo[3,2-c]-based ligands for the glucocorticoid receptor: receptor binding and in vivo activity” (J Med Chem, 2004).

Assays:
[1] = target: T1, Glucocorticoid receptor (Homo sapiens, UniProt P04150); experiment: Ability to induce human IL-6 assay in A549 lung carcinoma cell line.; format: functional, cell-based
T1 sequence (P04150 whole entry): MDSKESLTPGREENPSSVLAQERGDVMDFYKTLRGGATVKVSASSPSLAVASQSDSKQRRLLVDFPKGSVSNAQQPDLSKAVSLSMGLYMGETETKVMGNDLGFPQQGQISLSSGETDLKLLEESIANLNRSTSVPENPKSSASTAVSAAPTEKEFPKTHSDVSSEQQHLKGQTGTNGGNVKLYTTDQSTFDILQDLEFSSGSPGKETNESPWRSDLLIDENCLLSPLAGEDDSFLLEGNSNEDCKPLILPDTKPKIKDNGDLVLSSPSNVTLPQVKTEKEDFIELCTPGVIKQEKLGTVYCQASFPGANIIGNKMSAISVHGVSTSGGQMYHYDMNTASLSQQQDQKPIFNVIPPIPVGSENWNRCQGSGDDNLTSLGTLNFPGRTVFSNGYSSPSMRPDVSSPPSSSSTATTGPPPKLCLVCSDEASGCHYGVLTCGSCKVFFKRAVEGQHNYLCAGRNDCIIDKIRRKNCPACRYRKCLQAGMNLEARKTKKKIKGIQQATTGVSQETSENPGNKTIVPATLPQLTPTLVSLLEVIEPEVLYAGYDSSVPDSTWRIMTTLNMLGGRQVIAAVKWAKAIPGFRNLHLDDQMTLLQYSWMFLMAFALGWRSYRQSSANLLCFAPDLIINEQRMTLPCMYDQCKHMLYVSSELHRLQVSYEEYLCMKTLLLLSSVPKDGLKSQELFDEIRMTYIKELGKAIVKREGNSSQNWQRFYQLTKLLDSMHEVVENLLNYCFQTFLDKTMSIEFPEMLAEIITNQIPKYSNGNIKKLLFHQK

[2] = target: T1, Glucocorticoid receptor; experiment: Compound was tested for inhibitory activity towards human glucocorticoid receptor
[3] = target: T1, Glucocorticoid receptor; experiment: Ability to induce human glutamine synthetase in skeletal muscle cells; format: cell-based
[4] = system: Mus musculus; experiment: Ability to induce mouse macrophage IL-6 assay in peritoneal exudate cells harvested by […] from C57BI/6 mice.; format: functional, cell-based
How it was run: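 Thioglycolate-elicited peritoneal exudate cells from C57Bl/6 mice, harvested day 3 in PBS/heparin, washed and resuspended at 5.6×10^5 cells/mL in RPMI 1640 with 10% heat-inactivated FCS. Compound (typically 3 μM final) preincubated 1 h at 37 °C, 5% CO2, then LPS or TNF added, 24 h. Supernatant IL-6 read; duplicate wells, three experiments.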

[5] = target: T1, Glucocorticoid receptor; experiment: Glucocorticoid induced transactivation of human tyrosine amino transferase in HepG2 cells; format: functional, cell-based
[6] = target: T2, Androgen receptor (Homo sapiens, UniProt P10275); experiment: Binding affinity for human androgen receptor
T2 sequence (P10275 whole entry): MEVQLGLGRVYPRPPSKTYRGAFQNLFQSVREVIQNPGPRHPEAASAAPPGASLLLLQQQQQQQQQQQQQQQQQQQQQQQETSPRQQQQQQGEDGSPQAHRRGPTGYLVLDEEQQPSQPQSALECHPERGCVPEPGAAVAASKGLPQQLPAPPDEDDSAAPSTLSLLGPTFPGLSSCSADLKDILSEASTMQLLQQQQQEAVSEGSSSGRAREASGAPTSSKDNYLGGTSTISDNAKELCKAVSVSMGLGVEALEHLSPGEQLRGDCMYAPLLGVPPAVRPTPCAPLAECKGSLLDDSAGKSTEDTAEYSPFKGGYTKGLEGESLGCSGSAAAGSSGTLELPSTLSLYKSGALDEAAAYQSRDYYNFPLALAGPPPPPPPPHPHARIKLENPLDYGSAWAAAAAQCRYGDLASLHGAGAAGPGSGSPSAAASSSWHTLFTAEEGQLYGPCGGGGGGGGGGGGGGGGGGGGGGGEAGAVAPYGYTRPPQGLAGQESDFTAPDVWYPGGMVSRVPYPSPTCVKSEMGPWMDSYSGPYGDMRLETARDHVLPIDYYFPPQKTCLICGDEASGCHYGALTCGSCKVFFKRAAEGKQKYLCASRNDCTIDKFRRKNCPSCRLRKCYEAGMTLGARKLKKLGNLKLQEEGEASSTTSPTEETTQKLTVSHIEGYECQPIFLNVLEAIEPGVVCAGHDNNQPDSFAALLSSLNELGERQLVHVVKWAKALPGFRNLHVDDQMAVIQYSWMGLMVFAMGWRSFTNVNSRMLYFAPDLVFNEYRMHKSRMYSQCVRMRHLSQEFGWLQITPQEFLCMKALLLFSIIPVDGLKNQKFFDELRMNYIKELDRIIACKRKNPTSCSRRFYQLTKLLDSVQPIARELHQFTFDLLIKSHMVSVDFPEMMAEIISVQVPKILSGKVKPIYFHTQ

[7] = target: T3, Estrogen receptor (Homo sapiens, UniProt P03372); experiment: Binding affinity for human Estrogen receptor alpha
T3 sequence (P03372 whole entry): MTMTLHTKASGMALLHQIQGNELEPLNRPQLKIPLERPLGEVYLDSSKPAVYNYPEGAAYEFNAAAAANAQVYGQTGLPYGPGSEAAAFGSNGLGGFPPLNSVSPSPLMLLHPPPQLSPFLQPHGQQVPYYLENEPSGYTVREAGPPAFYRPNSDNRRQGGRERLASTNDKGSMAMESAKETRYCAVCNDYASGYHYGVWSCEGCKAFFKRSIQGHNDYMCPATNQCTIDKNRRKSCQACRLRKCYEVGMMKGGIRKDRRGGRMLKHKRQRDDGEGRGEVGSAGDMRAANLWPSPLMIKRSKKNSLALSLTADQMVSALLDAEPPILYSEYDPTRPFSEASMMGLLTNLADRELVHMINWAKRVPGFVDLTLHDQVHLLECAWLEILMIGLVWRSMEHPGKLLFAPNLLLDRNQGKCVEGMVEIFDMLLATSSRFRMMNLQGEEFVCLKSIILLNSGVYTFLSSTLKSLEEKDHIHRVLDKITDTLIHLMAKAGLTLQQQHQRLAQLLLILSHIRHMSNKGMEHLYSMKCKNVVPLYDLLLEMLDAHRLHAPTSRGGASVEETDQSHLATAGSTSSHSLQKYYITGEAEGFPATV

[8] = target: T4, Progesterone receptor (Homo sapiens, UniProt P06401); experiment: Binding affinity towards human progesterone receptor
T4 sequence (P06401 whole entry): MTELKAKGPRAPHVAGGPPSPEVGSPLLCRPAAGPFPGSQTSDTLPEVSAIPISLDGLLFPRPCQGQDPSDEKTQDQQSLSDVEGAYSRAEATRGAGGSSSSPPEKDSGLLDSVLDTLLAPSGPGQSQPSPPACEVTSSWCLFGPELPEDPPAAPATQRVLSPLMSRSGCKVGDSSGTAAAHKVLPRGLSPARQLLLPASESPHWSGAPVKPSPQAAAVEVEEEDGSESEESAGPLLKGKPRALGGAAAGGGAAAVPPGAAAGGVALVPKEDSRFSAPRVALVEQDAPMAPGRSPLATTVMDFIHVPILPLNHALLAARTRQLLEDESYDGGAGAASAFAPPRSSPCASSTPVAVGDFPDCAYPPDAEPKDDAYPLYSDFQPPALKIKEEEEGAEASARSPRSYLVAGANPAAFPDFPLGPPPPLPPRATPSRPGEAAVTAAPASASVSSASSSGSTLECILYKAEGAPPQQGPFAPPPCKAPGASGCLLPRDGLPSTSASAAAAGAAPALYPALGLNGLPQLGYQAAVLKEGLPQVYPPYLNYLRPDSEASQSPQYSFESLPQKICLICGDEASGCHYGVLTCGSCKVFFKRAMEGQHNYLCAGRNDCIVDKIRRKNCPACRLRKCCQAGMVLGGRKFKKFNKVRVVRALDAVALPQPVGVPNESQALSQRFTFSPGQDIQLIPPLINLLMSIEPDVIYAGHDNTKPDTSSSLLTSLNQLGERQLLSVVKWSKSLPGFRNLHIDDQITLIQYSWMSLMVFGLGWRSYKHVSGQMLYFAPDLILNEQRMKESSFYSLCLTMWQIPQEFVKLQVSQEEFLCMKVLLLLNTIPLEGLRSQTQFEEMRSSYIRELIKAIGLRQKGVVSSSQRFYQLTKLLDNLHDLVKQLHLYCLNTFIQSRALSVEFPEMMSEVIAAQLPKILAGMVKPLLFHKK
How it was run: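 Receptor homogenates from frozen cell pellets in ice-cold KPO4 buffer (10 mM KPO4, 20 mM molybdate, 1 mM EDTA, 5 mM DTT, protease inhibitors), spun 35 000g 1 h at 4 °C. MR: recombinant baculovirus-expressed rat receptor, 2 nM [3H]aldosterone; PR: T-47D cell protein, 5 nM [3H]progesterone.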

[9] = target: Mineralocorticoid receptor (Rattus norvegicus) (UniProt P22199); experiment: Binding affinity for rat mineralocorticoid receptor
Sequence of Mineralocorticoid receptor (Rattus norvegicus) (P22199 whole entry, looked up): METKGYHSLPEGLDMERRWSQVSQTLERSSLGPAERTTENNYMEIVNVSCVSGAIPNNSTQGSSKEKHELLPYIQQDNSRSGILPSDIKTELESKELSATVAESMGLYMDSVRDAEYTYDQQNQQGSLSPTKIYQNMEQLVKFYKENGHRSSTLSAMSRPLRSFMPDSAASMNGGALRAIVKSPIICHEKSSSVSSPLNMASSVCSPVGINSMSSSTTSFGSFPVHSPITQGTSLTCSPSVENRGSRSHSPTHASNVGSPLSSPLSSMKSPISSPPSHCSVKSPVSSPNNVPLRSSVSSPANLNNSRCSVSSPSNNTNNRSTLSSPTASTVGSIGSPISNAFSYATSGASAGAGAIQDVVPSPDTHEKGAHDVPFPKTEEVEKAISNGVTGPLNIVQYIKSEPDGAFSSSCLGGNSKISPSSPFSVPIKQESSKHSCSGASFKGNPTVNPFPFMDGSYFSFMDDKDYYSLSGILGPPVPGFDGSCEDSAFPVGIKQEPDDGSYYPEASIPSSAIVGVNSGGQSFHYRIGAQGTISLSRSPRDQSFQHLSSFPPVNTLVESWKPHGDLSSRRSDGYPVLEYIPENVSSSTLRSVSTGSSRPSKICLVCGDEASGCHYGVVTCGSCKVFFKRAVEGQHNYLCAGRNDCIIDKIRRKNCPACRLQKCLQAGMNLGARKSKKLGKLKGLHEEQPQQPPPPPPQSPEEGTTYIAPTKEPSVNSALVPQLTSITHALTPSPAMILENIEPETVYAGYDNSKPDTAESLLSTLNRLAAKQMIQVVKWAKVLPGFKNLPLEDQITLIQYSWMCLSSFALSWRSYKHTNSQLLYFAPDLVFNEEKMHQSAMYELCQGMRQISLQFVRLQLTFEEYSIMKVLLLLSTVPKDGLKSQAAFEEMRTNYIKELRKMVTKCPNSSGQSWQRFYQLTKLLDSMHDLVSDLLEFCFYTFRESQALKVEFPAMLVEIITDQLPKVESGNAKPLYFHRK

[10] = target: T1, Glucocorticoid receptor; experiment: Binding affinity for human glucocorticoid receptor

Row | SMILES | EC50 [1] [nM] | IC50 [2] [nM] | EC50 [4] [nM] | IC50 [6] [nM] | IC50 [7] [nM] | IC50 [8] [nM] | IC50 [9] [nM] | IC50 [10] [nM] | EC50 [3] [nM] | EC50 [5] [nM]
1 | C=CC[C@H](O)[C@H]1CCCC2=Cc3c(cnn3-c3ccc(F)cc3)C[C@@]21C | 9.3 | 3.9 | 36.2 | – | – | – | – | – | 66 | 661
2 | C[C@]12Cc3cnn(-c4ccc(F)cc4)c3C=C1CCC[C@@H]2[C@](C)(O)c1ccsc1 | 1 | 0.8 | 5.2 | – | – | – | – | – | 14.2 | 35.6
3 | CC(C)(O)[C@H]1CCCC2=Cc3c(cnn3-c3ccc(F)cc3)C[C@@]21C | 3 | 1.9 | 15.1 | – | – | – | – | – | 182 | 83.5
4 | C[C@]12Cc3cnn(-c4ccc(F)cc4)c3C=C1CCC[C@@H]2[C@@H](O)CCC1CC1 | 8.6 | 1.5 | 26.3 | – | – | – | – | – | 66 | 332
5 | CC(C)(C)[C@H](O)[C@H]1CCCC2=Cc3c(cnn3-c3ccc(F)cc3)C[C@@]21C | – | 77.3 | – | – | – | – | – | – | – | –
6 | COc1cc([C@H](O)[C@H]2CCCC3=Cc4c(cnn4-c4ccc(F)cc4)C[C@@]32C)cc(F)c1F | 14.4 | 1.9 | 15.2 | > 5000 | > 1000 | > 1000 | > 5000 | 1.9 | – | 521
7 | Cc1ccc(C[C@H](O)[C@H]2CCCC3=Cc4c(cnn4-c4ccc(F)cc4)C[C@@]32C)cc1 | 11.4 | 3.4 | 41.5 | – | – | – | – | – | – | –
8 | CC(C)(C)c1ccc(C[C@H](O)[C@H]2CCCC3=Cc4c(cnn4-c4ccc(F)cc4)C[C@@]32C)cc1 | 24.2 | 16.6 | 86.5 | – | – | – | – | – | – | –
9 | COc1ccc(C[C@H](O)[C@H]2CCCC3=Cc4c(cnn4-c4ccc(F)cc4)C[C@@]32C)cc1 | – | 6.3 | 66.6 | – | – | – | – | – | – | –
10 | C[C@]12Cc3cnn(-c4ccc(F)cc4)c3C=C1CCC[C@@H]2[C@@H](O)Cc1ccc(F)cc1 | 3.2 | 2.8 | 3.7 | – | – | – | – | – | 53.7 | 1000
11 | Cc1cc([C@H](O)[C@H]2CCCC3=Cc4c(cnn4-c4ccc(F)cc4)C[C@@]32C)ccc1F | 10.2 | 6.7 | 54.3 | – | – | – | – | – | – | –
12 | C[C@]12C=CC(=O)C=C1CCC1[C@@H]2[C@@H](O)C[C@@]2(C)[C@H]1CC[C@]2(O)C(=O)CO (single isomer, unassigned) [PREDNISOLONE] | – | – | 5.7 | – | – | – | – | – | – | –

The next lines start with results.

Row | EC50 [1] [nM] | IC50 [2] [nM] | EC50 [4] [nM] | IC50 [6] [nM] | IC50 [7] [nM] | IC50 [8] [nM] | IC50 [9] [nM] | IC50 [10] [nM] | SMILES | EC50 [3] [nM] | EC50 [5] [nM]
13 | 54.2 | 24.9 | 179 | – | – | – | – | – | C[C@]12Cc3cnn(-c4ccc(F)cc4)c3C=C1CCC[C@@H]2[C@@H](O)c1cccc(O)c1 | – | –
14 | 2.7 | 7.2 | 57.4 | – | – | – | – | – | C[C@]12Cc3cnn(-c4ccc(F)cc4)c3C=C1CCC[C@@H]2[C@@H](O)c1ccccc1F | – | –
15 | 13.9 | 4.2 | 24.7 | – | – | – | – | – | C[C@]12Cc3cnn(-c4ccc(F)cc4)c3C=C1CCC[C@@H]2[C@@H](O)Cc1ccccc1 | – | –
16 | – | – | – | > 5000 | > 1000 | > 1000 | > 5000 | – | C[C@]12Cc3cnn(-c4ccc(F)cc4)c3C=C1CCC[C@@H]2[C@H](O)c1ccc(F)cc1 | – | –
17 | 31.3 | 7.9 | 20.5 | – | – | – | – | – | COc1cc([C@H](O)[C@H]2CCCC3=Cc4c(cnn4-c4ccc(F)cc4)C[C@@]32C)ccc1F | – | –
18 | 14.3 | 8.8 | – | – | – | – | – | – | C[C@H](O)[C@H]1CCCC2=Cc3c(cnn3-c3ccc(F)cc3)C[C@@]21C | – | –
19 | – | – | – | > 5000 | > 5000 | > 1000 | > 5000 | – | C[C@]12Cc3cnn(-c4ccc(F)cc4)c3C=C1CCC[C@@H]2[C@@H](O)c1ccc(F)cc1 | – | –
20 | 1.9 | 9 | 60.1 | – | – | – | – | – | C[C@]12Cc3cnn(-c4ccc(F)cc4)c3C=C1CCC[C@@H]2[C@@H](O)c1ccc(Cl)cc1 | – | –
21 | 19.5 | 9.5 | 77.2 | – | – | – | – | – | C[C@]12Cc3cnn(-c4ccc(F)cc4)c3C=C1CCC[C@@H]2[C@@H](O)c1ccc(O)cc1 | – | –
22 | 2.9 | 8.4 | 111 | > 5000 | > 1000 | 660 | > 5000 | 8.4 | C[C@]12Cc3cnn(-c4ccc(F)cc4)c3C=C1CCC[C@@H]2[C@@H](O)c1ccccc1 | – | –
